We go through one compound from ChEMBL document CHEMBL5661979, “Pharmacological inhibition of BMK1 suppresses tumor growth through promyelocytic leukemia protein” (Cancer Cell, 2010).

Some results are limits rather than exact numbers.

Experiment [1] addresses 5'-AMP-activated protein kinase catalytic subunit alpha-1 (Homo sapiens, UniProt Q13131). The experiment can be described thus: Inhibition of AMPKalpha1 in human HeLa cells lysate pre incubated for 15 mins followed by ADP acyl phosphate probe addition and measured after 10 mins by LC-MS/MS analysis. The format is subcellular. The method, boiled down: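 HeLa cell lysates (5 mg/mL total protein) were preincubated with inhibitor at 0, 0.8, 2, 10 or 50 μM for 15 min. ATP or ADP acylphosphate probe was then added (5 μM final) for 10 min, and reactions were stopped with urea. Up to four fragment ions per kinase probe-peptide were quantified by targeted MS. % inhibition was taken relative to untreated lysate. Run in duplicate.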

Experiment [2] addresses T1, Phosphorylase b kinase gamma catalytic chain, liver/testis isoform (Homo sapiens) (UniProt P15735).
T1 sequence (whole entry): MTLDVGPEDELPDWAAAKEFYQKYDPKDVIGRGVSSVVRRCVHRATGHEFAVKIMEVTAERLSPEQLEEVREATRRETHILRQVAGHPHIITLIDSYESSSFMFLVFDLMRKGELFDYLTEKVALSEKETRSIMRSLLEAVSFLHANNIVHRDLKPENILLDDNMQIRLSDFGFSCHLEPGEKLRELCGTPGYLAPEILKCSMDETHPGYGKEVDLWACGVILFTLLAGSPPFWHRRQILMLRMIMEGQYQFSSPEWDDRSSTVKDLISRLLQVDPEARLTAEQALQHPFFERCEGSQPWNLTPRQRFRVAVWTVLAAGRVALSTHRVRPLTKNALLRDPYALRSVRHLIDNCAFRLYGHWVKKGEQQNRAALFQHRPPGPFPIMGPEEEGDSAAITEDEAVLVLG
The experiment is described as follows: Inhibition of PHKg2 in human HeLa cells lysate at 2 uM pre incubated for 15 mins followed by ATP acyl phosphate probe addition and measured after 10 mins by LC-MS/MS analysis relative to control. Particulars: time 25.0 min. The format is subcellular.

For experiment [3], the target named is Casein kinase I isoform alpha (Homo sapiens, UniProt P48729). The experiment can be described thus: Inhibition of CK1alpha in human HeLa cells lysate pre incubated for 15 mins followed by ATP acyl phosphate probe addition and measured after 10 mins by LC-MS/MS analysis. Format: subcellular.
The target of experiment [4] is Tyrosine-protein kinase Fer (Homo sapiens, UniProt P16591). The experiment can be described thus: Inhibition of FER in human HeLa cells lysate at 50 uM pre incubated for 15 mins followed by ATP acyl phosphate probe addition and measured after 10 mins by LC-MS/MS analysis relative to control. The format is subcellular. Particulars: time 25.0 min.
Experiment [5] addresses Cyclin-dependent kinase 2 (Homo sapiens, UniProt P24941). The experiment can be described thus: Inhibition of CDK2 in human HeLa cells lysate at 10 uM pre incubated for 15 mins followed by ADP acyl phosphate probe addition and measured after 10 mins by LC-MS/MS analysis relative to control. The format is subcellular. Particulars: time 25.0 min. The method, boiled down:
(§1)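 KiNativ profiling in HeLa lysate (5 mg/mL total protein). Lysate incubated 15 min with inhibitor at 50, 10, 2, 0.8 or 0 μM. ATP or ADP acylphosphate probe then added (5 μM final) and reacted 10 min. Reaction stopped with urea and analysed by targeted MS, using up to four fragment ions per kinase peptide-probe conjugate. % inhibition taken against untreated lysate. Run in duplicate.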

For the next experiment, the target named is RPS6KA1/RPS6KA2/RPS6KA3 (Homo sapiens, UniProt P51812+Q15349+Q15418). The experiment is described as follows: Inhibition of RSK1/2/3 in human HeLa cells lysate at 50 uM pre incubated for 15 mins followed by ATP acyl phosphate probe addition and measured after 10 mins by LC-MS/MS analysis relative to control. Format: subcellular. Conditions: time 25.0 min.

Experiment [6] concerns the target Serine/threonine-protein kinase Nek7 (Homo sapiens, UniProt Q8TDX7). The experiment is described as follows: Inhibition of NEK7 in human HeLa cells lysate at 50 uM pre incubated for 15 mins followed by ADP acyl phosphate probe addition and measured after 10 mins by LC-MS/MS analysis relative to control. The format is subcellular. Particulars: time 25.0 min.
In experiment [7] the target is Mitogen-activated protein kinase 14 (Homo sapiens, UniProt Q16539). The experiment is described as follows: Inhibition of P38a interaction site in human HeLa cells lysate pre incubated for 15 mins followed by ATP acyl phosphate probe addition and measured after 10 mins by LC-MS/MS analysis. The format is subcellular.
Experiment [8] can be described thus: Inhibition of PCTAIRE2/3 in human HeLa cells lysate at 50 uM pre incubated for 15 mins followed by ADP acyl phosphate probe addition and measured after 10 mins by LC-MS/MS analysis relative to control. Conditions: 25 min, condition cancer.
Experiment [9] deals with Serine/threonine-protein kinase Nek1 (Homo sapiens, UniProt Q96PY6). The experiment can be described thus: Inhibition of NEK1 in human HeLa cells lysate pre incubated for 15 mins followed by ATP acyl phosphate probe addition and measured after 10 mins by LC-MS/MS analysis. Format: subcellular.
For experiment [10], the target named is Dual specificity mitogen-activated protein kinase kinase; MEK1/2 (Homo sapiens, UniProt P36507+Q02750). The experiment is described as follows: Inhibition of MAP2K1/MAP2K2 in human HeLa cells lysate pre incubated for 15 mins followed by ADP acyl phosphate probe addition and measured after 10 mins by LC-MS/MS analysis. The format is subcellular.
The target in experiment [11] is Serine/threonine-protein kinase Nek8 (Homo sapiens) (UniProt Q86SG6). The experiment is described as follows: Inhibition of NEK8 in human HeLa cells lysate at 2 uM pre incubated for 15 mins followed by ADP acyl phosphate probe addition and measured after 10 mins by LC-MS/MS analysis relative to control. Format: subcellular. Particulars: time 25.0 min.
The target in experiment [12] is Interleukin-1 receptor-associated kinase 1 (Homo sapiens, UniProt P51617). The experiment is described as follows: Inhibition of IRAK1 in human HeLa cells lysate pre incubated for 15 mins followed by ATP acyl phosphate probe addition and measured after 10 mins by LC-MS/MS analysis. The format is subcellular.
In experiment [13] the target is Serine/threonine-protein kinase B-raf (Homo sapiens, UniProt P15056). The experiment can be described thus: Inhibition of BRAF in human HeLa cells lysate pre incubated for 15 mins followed by ATP acyl phosphate probe addition and measured after 10 mins by LC-MS/MS analysis. The format is subcellular. In a few lines: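 KiNativ-type profiling in HeLa lysate (5 mg/mL total protein). Lysate preincubated 15 min with inhibitor at 50, 10, 2, 0.8 or 0 μM, then ATP or ADP acylphosphate probe added (5 μM final) for 10 min. Reaction stopped with urea and analysed by targeted MS, using up to four fragment ions per kinase peptide-probe conjugate. % inhibition calculated against untreated lysate. Duplicate reactions.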

Experiment [14] concerns the target Cyclin-dependent kinase 7 (Homo sapiens, UniProt P50613). The experiment is described as follows: Inhibition of CDK7 in human HeLa cells lysate at 2 uM pre incubated for 15 mins followed by ATP acyl phosphate probe addition and measured after 10 mins by LC-MS/MS analysis relative to control. The format is subcellular. Particulars: time 25.0 min. In a few lines:
as §1

Experiment [15] deals with Serine/threonine-protein kinase Nek8 (Homo sapiens, UniProt Q86SG6). The experiment is described as follows: Inhibition of NEK8 in human HeLa cells lysate pre incubated for 15 mins followed by ADP acyl phosphate probe addition and measured after 10 mins by LC-MS/MS analysis. Format: subcellular.
Experiment [16] in a line: Inhibition of NEK6/7 in human HeLa cells lysate at 10 uM pre incubated for 15 mins followed by ATP acyl phosphate probe addition and measured after 10 mins by LC-MS/MS analysis relative to control. Conditions: 25 min, condition cancer.
Experiment [17] concerns the target Serine/threonine-protein kinase PLK1 (Homo sapiens, UniProt P53350). The experiment is described as follows: Inhibition of PLK1 in human HeLa cells lysate at 50 uM pre incubated for 15 mins followed by ATP acyl phosphate probe addition and measured after 10 mins by LC-MS/MS analysis relative to control. The format is subcellular. Particulars: time 25.0 min.
Experiment [18] is described as follows: Inhibition of Wnk1/2/4 in human HeLa cells lysate pre incubated for 15 mins followed by ATP acyl phosphate probe addition and measured after 10 mins by LC-MS/MS analysis. The format is subcellular.

Mitogen-activated protein kinase 14, sequence (Q16539 whole entry): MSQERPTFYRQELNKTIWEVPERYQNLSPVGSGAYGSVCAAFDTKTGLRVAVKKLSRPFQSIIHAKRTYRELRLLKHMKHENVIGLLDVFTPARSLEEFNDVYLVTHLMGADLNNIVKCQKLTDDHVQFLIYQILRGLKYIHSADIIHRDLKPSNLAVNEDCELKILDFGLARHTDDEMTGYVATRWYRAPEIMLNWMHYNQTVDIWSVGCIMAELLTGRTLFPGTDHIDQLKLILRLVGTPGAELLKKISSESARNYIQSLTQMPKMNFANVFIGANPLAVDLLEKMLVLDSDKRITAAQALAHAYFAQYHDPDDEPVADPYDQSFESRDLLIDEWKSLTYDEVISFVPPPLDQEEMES
5'-AMP-activated protein kinase catalytic subunit alpha-1, sequence (Q13131 whole entry, the tested form may be a part): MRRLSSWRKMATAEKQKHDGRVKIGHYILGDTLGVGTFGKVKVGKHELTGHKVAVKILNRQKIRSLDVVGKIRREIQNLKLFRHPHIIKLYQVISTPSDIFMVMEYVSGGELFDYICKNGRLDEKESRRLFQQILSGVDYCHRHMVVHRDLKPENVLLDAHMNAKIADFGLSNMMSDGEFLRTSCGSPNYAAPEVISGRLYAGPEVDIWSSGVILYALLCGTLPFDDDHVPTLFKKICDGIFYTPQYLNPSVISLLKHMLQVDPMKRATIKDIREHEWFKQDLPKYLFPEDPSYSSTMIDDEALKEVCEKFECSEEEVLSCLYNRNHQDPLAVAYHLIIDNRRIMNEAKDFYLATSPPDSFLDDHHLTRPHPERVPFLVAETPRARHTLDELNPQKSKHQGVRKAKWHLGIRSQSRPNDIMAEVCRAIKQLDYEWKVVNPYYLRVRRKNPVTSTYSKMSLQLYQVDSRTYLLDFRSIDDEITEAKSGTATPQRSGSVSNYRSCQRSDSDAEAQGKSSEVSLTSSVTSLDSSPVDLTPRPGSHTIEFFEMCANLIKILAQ
RPS6KA1/RPS6KA2/RPS6KA3, sequence (P51812 whole entry, looked up): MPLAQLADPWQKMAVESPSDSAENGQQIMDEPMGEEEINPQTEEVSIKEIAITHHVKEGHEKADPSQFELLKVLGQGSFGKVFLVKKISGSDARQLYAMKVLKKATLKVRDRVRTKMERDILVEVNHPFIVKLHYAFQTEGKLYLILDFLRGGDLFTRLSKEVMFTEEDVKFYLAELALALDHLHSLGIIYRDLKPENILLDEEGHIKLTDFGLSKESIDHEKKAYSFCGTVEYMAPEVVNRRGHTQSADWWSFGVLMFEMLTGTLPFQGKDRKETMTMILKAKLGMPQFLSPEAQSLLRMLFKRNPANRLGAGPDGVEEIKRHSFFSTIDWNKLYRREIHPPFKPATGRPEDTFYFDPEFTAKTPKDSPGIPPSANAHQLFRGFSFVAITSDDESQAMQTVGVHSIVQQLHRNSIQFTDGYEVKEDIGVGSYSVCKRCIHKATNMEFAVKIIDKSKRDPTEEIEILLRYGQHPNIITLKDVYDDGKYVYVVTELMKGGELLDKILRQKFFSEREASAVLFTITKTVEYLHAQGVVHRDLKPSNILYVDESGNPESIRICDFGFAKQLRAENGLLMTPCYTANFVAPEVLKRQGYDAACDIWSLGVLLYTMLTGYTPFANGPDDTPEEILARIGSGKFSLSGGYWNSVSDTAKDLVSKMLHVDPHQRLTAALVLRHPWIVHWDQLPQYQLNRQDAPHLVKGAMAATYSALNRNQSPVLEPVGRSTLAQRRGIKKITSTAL
RPS6KA1/RPS6KA2/RPS6KA3, sequence (Q15349 whole entry, looked up): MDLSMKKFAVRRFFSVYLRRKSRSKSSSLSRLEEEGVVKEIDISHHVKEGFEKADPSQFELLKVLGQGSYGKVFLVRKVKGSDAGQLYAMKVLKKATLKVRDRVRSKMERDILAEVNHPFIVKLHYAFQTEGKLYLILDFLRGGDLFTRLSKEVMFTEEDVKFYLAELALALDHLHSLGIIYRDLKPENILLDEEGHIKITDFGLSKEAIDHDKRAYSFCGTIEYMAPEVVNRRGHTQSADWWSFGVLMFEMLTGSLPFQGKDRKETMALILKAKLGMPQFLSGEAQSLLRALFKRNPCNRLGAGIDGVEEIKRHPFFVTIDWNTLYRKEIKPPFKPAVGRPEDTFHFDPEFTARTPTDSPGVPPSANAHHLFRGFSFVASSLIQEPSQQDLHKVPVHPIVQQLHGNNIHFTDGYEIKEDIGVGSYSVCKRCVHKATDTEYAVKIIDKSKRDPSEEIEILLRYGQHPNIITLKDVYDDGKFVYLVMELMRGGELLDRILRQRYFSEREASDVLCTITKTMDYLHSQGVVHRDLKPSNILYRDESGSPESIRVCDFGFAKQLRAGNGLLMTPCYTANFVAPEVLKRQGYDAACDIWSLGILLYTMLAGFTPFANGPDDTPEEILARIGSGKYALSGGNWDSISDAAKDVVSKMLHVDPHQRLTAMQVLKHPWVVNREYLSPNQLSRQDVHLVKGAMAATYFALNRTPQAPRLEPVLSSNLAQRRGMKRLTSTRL
RPS6KA1/RPS6KA2/RPS6KA3, sequence (Q15418 whole entry, looked up): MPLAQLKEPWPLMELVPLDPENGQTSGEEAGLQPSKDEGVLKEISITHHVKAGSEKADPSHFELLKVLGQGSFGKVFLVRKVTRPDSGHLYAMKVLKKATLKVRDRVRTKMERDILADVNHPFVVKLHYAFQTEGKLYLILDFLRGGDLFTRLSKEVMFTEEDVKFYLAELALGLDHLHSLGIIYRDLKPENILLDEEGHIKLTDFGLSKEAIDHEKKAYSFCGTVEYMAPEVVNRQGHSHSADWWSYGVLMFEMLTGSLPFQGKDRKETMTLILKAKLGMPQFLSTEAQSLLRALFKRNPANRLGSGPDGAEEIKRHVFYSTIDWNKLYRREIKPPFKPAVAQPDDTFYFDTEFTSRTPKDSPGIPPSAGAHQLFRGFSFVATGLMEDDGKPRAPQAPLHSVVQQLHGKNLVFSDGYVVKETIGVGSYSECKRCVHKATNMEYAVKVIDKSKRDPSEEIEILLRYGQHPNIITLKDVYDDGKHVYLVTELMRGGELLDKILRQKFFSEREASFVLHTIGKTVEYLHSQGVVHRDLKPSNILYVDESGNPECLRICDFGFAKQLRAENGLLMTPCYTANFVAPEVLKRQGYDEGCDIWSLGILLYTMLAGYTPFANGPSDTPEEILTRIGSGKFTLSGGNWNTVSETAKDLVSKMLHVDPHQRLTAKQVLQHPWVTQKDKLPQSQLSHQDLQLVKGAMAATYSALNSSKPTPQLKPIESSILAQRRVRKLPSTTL
Cyclin-dependent kinase 7, sequence (P50613 whole entry): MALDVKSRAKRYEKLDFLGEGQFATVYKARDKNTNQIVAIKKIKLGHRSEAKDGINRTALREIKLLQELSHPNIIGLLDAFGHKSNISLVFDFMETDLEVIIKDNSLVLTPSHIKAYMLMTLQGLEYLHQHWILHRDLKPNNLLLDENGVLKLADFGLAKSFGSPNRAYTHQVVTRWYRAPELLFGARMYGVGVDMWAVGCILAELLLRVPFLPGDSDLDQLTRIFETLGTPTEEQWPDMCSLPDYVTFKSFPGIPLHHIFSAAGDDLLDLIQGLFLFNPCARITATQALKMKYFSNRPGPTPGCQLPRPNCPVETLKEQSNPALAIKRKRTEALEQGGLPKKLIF
Serine/threonine-protein kinase Nek1, sequence (Q96PY6 whole entry): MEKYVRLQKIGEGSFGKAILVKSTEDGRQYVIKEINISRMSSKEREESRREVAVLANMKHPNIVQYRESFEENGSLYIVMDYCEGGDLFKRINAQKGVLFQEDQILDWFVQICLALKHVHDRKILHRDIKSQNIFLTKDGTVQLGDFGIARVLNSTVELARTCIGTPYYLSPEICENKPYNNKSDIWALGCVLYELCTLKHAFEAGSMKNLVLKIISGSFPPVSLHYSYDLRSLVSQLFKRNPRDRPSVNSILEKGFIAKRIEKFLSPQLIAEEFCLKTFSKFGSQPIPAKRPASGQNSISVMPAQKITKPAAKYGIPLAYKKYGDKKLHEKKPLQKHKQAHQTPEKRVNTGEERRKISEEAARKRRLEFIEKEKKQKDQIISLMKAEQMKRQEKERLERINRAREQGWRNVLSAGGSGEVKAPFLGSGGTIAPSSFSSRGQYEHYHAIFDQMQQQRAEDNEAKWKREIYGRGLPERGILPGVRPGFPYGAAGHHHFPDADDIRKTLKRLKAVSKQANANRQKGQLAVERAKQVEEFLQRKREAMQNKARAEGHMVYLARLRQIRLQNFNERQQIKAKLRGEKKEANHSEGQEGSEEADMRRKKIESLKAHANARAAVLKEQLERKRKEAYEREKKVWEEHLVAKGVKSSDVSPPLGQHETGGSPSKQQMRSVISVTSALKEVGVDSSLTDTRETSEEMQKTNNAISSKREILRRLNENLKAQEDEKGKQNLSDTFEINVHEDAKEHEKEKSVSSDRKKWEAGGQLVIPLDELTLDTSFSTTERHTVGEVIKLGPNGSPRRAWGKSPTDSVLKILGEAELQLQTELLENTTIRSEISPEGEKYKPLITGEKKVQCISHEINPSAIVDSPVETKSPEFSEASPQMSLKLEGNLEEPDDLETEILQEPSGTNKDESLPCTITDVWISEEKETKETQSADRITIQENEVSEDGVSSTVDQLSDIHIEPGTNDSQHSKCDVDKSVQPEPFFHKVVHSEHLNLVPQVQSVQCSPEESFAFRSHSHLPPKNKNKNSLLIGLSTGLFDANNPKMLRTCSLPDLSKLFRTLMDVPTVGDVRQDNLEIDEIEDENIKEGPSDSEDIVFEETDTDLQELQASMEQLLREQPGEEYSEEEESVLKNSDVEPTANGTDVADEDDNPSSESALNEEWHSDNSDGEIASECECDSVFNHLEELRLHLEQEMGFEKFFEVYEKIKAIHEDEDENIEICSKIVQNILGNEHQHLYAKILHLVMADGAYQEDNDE
Serine/threonine-protein kinase Nek7, sequence (Q8TDX7 whole entry, looked up): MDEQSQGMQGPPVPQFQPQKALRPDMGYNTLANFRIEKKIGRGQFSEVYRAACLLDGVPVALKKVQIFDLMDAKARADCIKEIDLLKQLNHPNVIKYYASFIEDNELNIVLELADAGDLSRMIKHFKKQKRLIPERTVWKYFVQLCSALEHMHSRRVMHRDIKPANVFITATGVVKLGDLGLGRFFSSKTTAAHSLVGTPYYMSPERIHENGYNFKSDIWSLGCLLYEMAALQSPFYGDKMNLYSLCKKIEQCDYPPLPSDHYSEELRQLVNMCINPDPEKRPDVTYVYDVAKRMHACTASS

Consider `CCOc1cc(N2CCC(O)CC2)ccc1Nc1ncc2c(n1)N(C)c1ccccc1C(=O)N2C`, for which the IC50 in experiment [1], in experiment [3], in experiment [7], in experiment [9], in experiment [10] and in experiment [12] was greater than 50 µM in each case. The half-inhibitory concentration (IC50) in [13], in experiment [15] and in experiment [18] was greater than 50 µM throughout. Moreover, the inhibition in experiment [2] is 3.7%; in experiment [4] it was 14.8%; in experiment [5] it was -3.8%; at RPS6KA1/RPS6KA2/RPS6KA3, 0.9%; in [6], -2.3%; in experiment [11] it was 30.2%. In addition, the values for the inhibition in [14] and in experiment [17] were -7.9% and -6.5%, respectively. The inhibition at 50 µM in [8] was -8.7%. Also, the inhibition at 10 µM in experiment [16] is -10.7%.
